Results as given in ChEMBL document CHEMBL4431328, “Development of a Single-Chain Peptide Agonist of the Relaxin-3 Receptor Using Hydrocarbon Stapling” (J Med Chem, 2016).
The source made the active and inactive calls. The rule behind the calls is not given here. Where a SMILES comes first, the peptide text is derived from it. Bridges are numbered along the chain shown (N, C = ends). [ ]: non-standard residue; d: D form. S5 = C=CCCC[C@](C)(N)C(=O)O

Key:
Relaxin-3 receptor 1 [1] = target: T1, Relaxin-3 receptor 1 (Homo sapiens, UniProt Q9NSD7); assay: Displacement of Eu-H3/15 from human RXFP3 receptor expressed in CHOK1 cells by time-resolved fluorescent whole cell binding assay; type: cell-based
T1 sequence (Q9NSD7 whole entry): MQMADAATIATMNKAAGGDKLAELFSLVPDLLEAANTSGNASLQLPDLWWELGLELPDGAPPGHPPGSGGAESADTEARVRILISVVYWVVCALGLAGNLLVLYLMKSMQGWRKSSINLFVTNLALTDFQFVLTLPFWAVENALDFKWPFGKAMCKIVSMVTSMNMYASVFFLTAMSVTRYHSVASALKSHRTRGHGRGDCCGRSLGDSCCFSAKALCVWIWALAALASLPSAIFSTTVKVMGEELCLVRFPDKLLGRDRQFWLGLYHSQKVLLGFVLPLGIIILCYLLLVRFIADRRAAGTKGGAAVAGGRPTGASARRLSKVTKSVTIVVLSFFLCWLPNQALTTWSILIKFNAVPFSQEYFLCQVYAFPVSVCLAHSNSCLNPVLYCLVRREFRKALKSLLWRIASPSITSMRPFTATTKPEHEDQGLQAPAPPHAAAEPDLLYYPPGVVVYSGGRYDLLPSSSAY

Relaxin-3 receptor 1 [2] = target: T1, Relaxin-3 receptor 1; assay: Agonist activity at human RXFP3 receptor expressed in CHOK1 cells cotransfected with beta-galactosidase assessed as inhibition of forskolin-stimulated cAMP by beta-galactosidase reporter gene assay; type: functional, cell-based
Relaxin-3 receptor 2 [3] = target: T2, Relaxin-3 receptor 2 (Homo sapiens, UniProt Q8TDU9); assay: Displacement of Eu-INSL5 from human RXFP4 receptor expressed in CHOK1 cells by time-resolved fluorescent whole cell binding assay; type: cell-based
T2 sequence (Q8TDU9 whole entry): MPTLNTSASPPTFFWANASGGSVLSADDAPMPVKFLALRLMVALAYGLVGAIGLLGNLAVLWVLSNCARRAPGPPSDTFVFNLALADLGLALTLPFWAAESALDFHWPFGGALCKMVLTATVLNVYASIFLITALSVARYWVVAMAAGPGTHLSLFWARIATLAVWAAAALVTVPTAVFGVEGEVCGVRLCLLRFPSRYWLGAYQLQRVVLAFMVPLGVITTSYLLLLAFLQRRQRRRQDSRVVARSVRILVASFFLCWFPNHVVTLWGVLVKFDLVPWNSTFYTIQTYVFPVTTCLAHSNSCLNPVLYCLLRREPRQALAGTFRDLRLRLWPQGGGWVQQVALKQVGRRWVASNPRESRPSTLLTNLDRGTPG

Relaxin-3 receptor 2 [4] = target: T2, Relaxin-3 receptor 2; assay: Agonist activity at human RXFP4 receptor expressed in CHOK1 cells cotransfected with beta-galactosidase assessed as inhibition of forskolin-stimulated cAMP by beta-galactosidase reporter gene assay; type: functional, cell-based
Relaxin receptor 1 = target: T3, Relaxin receptor 1 (Homo sapiens, UniProt Q9HBX9); assay: (§1) Agonist activity at RXFP1 receptor (unknown origin) expressed in HEK-293T cells cotransfected with beta-galactosidase assessed as cAMP activation by beta-galactosidase reporter gene assay; type: functional, cell-based
T3 sequence (Q9HBX9 whole entry): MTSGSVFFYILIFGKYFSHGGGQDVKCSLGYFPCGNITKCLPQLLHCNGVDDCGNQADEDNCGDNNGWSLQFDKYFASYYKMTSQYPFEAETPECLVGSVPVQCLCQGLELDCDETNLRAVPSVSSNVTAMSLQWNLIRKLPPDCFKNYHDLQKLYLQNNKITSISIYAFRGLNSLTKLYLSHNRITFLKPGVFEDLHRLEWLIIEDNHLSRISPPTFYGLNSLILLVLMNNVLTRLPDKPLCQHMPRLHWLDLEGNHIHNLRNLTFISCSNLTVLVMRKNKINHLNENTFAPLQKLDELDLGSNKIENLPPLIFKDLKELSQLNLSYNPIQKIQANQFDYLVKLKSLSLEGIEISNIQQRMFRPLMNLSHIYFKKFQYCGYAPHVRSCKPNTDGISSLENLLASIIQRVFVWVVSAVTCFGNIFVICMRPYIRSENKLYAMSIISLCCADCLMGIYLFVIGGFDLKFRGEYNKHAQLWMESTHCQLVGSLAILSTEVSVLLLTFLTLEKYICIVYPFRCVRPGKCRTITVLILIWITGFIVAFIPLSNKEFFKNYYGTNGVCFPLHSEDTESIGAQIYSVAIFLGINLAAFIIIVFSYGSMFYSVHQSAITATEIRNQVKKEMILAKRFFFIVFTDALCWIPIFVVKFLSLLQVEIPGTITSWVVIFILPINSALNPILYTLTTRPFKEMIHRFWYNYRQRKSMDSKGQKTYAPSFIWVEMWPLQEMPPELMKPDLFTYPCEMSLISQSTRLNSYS
Procedure, shortened: (§2)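 Tested for RXFP1 activation at concentrations up to 10 µM, alongside the […] as a reference.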

[5] = target: T4, Relaxin receptor 1 (Homo sapiens) (UniProt Q9HBX9); assay: Agonist activity at RXFP1 receptor (unknown origin) expressed in HEK-293T cells cotransfected with beta-galactosidase assessed as cAMP activation at 10 uM by beta-galactosidase reporter gene assay; type: functional, cell-based; procedure, shortened: as §2
T4 sequence (whole entry): T3 sequence (Q9HBX9 whole entry)

Rattus norvegicus [6] = assay: Induction of food intake in satiated Sprague-Dawley rat at 1 nmol, icv during early light phase measured after 1 hr post dose; type: functional, organism-based
Rattus norvegicus [7] = assay: Induction of water intake in satiated Sprague-Dawley rat at 1 nmol, icv during early light phase measured after 1 hr post dose; type: functional, organism-based
[8] = target: T4, Relaxin receptor 1 (Homo sapiens); assay: as §1; type: functional, cell-based; procedure, shortened: as §2
Relaxin-3 receptor 1 [9] = target: T1, Relaxin-3 receptor 1; assay: Agonist activity at human RXFP3 receptor expressed in CHOK1 cells assessed as ERK1/2 phosphorylation incubated for 5 mins by alphascreen surefire assay; type: cell-based
[10] = Toxicity in satiated Sprague-Dawley rat assessed as behavioral changes at 1 nmol, icv during early light phase measured after 1 hr post dose under home cage condition; conditions: in vivo, icv_or_intrathecal

CC[C@H](C)[C@@H]1NC(=O)[C@H](Cc2ccccc2)NC(=O)[C@@](C)(NC(=O)[C@H](CCCNC(=N)N)NC(=O)CNC(=O)[C@H](CO)NC(=O)[C@H](CC(C)C)NC(=O)[C@H](CCCNC(=N)N)NC(C)=O)CCC/C=C/CCC[C@@](C)(C(=O)N[C@H](C(=O)N[C@H](C(=O)N[C@@H](Cc2ccccc2)C(=O)N[C@H](C(=O)N[C@@H](CO)C(=O)NCC(=O)NCC(=O)N[C@@H](CO)C(=O)N[C@@H](CCCNC(=N)N)C(=O)N[C@@H](Cc2c[nH]c3ccccc23)C(=O)O)[C@@H](C)O)[C@@H](C)CC)C(C)C)NC(=O)[C@H](CCCNC(=N)N)NC1=O (Ac-RLSGR[S5]FIR[S5]VIFTSGGSRW-OH; staple (E) 6-10)
Ki (Relaxin-3 receptor 1 [1]): 107 nM | EC50 (Relaxin-3 receptor 1 [2]): 5.25 nM | Ki (Relaxin-3 receptor 2 [3]): 123 nM | EC50 (Relaxin-3 receptor 2 [4]): 120 nM | EC50 (Relaxin receptor 1): > 10000 nM | Activity [5]: inactive

CC[C@H](C)[C@H](NC(=O)[C@H](Cc1ccccc1)NC(=O)[C@H](CCC(=O)O)NC(=O)[C@H](CCCNC(=N)N)NC(=O)CNC(=O)[C@H](CO)NC(C)=O)C(=O)N[C@@H](CCCNC(=N)N)C(=O)N[C@@H](C)C(=O)N[C@H](C(=O)N[C@H](C(=O)N[C@@H](Cc1ccccc1)C(=O)N[C@H](C(=O)N[C@@H](CO)C(=O)NCC(=O)NCC(=O)N[C@@H](CO)C(=O)N[C@@H](CCCNC(=N)N)C(=O)N[C@@H](Cc1c[nH]c2ccccc12)C(=O)O)[C@@H](C)O)[C@@H](C)CC)C(C)C (Ac-SGREFIRAVIFTSGGSRW-OH)
EC50 (Relaxin-3 receptor 1 [2]): 8710 nM | Ki (Relaxin-3 receptor 2 [3]): > 10000 nM | EC50 (Relaxin-3 receptor 2 [4]): 2690 nM | EC50 (Relaxin receptor 1): > 10000 nM | Activity [5]: inactive

CC[C@H](C)[C@H](NC(=O)[C@H](Cc1ccccc1)NC(=O)[C@H](CCC(=O)O)NC(=O)[C@H](CCCNC(=N)N)NC(=O)CNC(=O)[C@H](CO)NC(C)=O)C(=O)N[C@@H](CCCNC(=N)N)C(=O)N[C@@H](CCCCN)C(=O)N[C@H](C(=O)N[C@H](C(=O)N[C@@H](Cc1ccccc1)C(=O)N[C@H](C(=O)N[C@@H](CO)C(=O)NCC(=O)NCC(=O)N[C@@H](CO)C(=O)N[C@@H](CCCNC(=N)N)C(=O)N[C@@H](Cc1c[nH]c2ccccc12)C(=O)O)[C@@H](C)O)[C@@H](C)CC)C(C)C (Ac-SGREFIRKVIFTSGGSRW-OH)
EC50 (Relaxin-3 receptor 1 [2]): 4570 nM | Ki (Relaxin-3 receptor 2 [3]): > 10000 nM | EC50 (Relaxin-3 receptor 2 [4]): 5890 nM | EC50 (Relaxin receptor 1): > 10000 nM | Activity [5]: inactive

CC[C@H](C)[C@@H]1NC(=O)[C@H](Cc2ccccc2)NC(=O)[C@@](C)(NC(=O)[C@H](CCCNC(=N)N)NC(=O)CNC(=O)[C@H](CO)NC(C)=O)CCC/C=C/CCC[C@@](C)(C(=O)N[C@H](C(=O)N[C@H](C(=O)N[C@@H](Cc2ccccc2)C(=O)N[C@H](C(=O)N[C@@H](CO)C(=O)NCC(=O)NCC(=O)N[C@@H](CO)C(=O)N[C@@H](CCCNC(=N)N)C(=O)N[C@@H](Cc2c[nH]c3ccccc23)C(=O)O)[C@@H](C)O)[C@@H](C)CC)C(C)C)NC(=O)[C@H](CCCNC(=N)N)NC1=O (Ac-SGR[S5]FIR[S5]VIFTSGGSRW-OH; staple (E) 4-8)
Activity (Rattus norvegicus [6]): Active | Activity (Rattus norvegicus [7]): inactive | Ki (Relaxin-3 receptor 1 [1]): 275 nM | EC50 (Relaxin-3 receptor 1 [2]): 3.31 nM | Ki (Relaxin-3 receptor 2 [3]): 316 nM | EC50 (Relaxin-3 receptor 2 [4]): 112 nM | pEC50 [8]: inactive | Activity [5]: inactive | EC50 (Relaxin-3 receptor 1 [9]): 0.12 nM | Activity [10]: Non-Toxic
